Measured values as given in the array DNA melting data of Ke et al. (doi:10.1101/2024.01.08.574731).

What was measured:
[1] = folding enthalpy; higher = less favourable; fluorescence melt of hairpins on a sequencing array, two-state fit; conditions: sodium 0.088 M
Summary of the method: (§1)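 Folding enthalpy and melting temperature were estimated with bootstrapped two-state fits and combined across four replicates by inverse-variance weighting, with fitted temperatures raised by 9.35 °C to match UV melts. The data were Cy3 fluorescence of library hairpins, with annealed Cy3 and quencher oligos, on a sequenced MiSeq flow cell in 50 mM Na-HEPES pH 8.0, 25 mM NaCl, imaged in 2.5 °C steps up to 60 °C and normalised to pre-quench Cy3 and control constructs.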

[2] = melting temperature; fluorescence melt of hairpins on a sequencing array, two-state fit, raised by 9.35 °C to match UV melts; conditions: sodium 0.088 M
Summary of the method: as §1

| Sequence | folding enthalpy [1] [kcal/mol] | Tm [2] [°C] |
| --- | --- | --- |
| GGCGACCGAAAGGTGCC (((.(((....)))))) | -20.9 | 63.5 |
| GGCGACCGAAAGGTGGCC (((.(((....))).))) | -29.2 | 67.9 |
| GGCGACGAAAGTCTCGCC ((((((....)))..))) | -25.7 | 55.2 |
| GGCGACGGAAACACCGCC ((((..(....)..)))) | -29.3 | 44.5 |
| GGCGAGACGAAAGTCGCC (((..(((....)))))) | -13.8 | 59.4 |
| GGCGAGGGAAACCTTGCC (((.(((....))).))) | -44.4 | 58 |
| GGCGCAGGAAACTACGCC ((((.((....)).)))) | -39 | 53.5 |
| GGCGCCGAAAGGCACGCC ((((((....)))..))) | -15.7 | 63.4 |
| GGCGCGGCGAAAGCCGCC (((..(((....)))))) | -5.51 | 48.6 |
| GGCGGAACGAAAGTTGCC (((..(((....)))))) | -19.5 | 47.6 |
| GGCGGACCGAAAGGTGCC (((..(((....)))))) | -19.9 | 55.1 |
| GGCGGAGGAAACCCCACC ((.((.(....).)).)) | -20.2 | 29.6 |
| GGCGGAGGAAACTCCACC ((.((((....)))).)) | -33.6 | 48.9 |
| GGCGGAGGAAACTCCGTC (.(((((....))))).) | -25.7 | 61.2 |
| GGCGGAGGAAACTCTGCC (((.(((....))).))) | -51.1 | 57.1 |
| GGCGGAGGAAACTTCGCC ((((.((....)).)))) | -49.2 | 59 |
| GGCGGCACGAAAGTGGCC (((..(((....)))))) | -11.6 | 52 |
| GGCGGCCCGAAAGGGGCC (((..(((....)))))) | -7.67 | 53.1 |
| GGCGGCGAAAGCCCAGCC ((((((....)))..))) | -18.5 | 57.8 |
| GGCGGGGGAAACCTCGCC ((((.((....)).)))) | -32.4 | 66.1 |
| GGCGGTCGAAAGACGCC (((.(((....)))))) | -28.6 | 67.3 |
| GGCGGTGCGAAAGCAGCC (((..(((....)))))) | -14.8 | 55.8 |
| GGCGGTGGAAACGCTGCC (((.(.(....).).))) | -21.9 | 54.6 |

| Sequence | folding enthalpy [1] [kcal/mol] | Tm [2] [°C] |
| --- | --- | --- |
| GGCGTACGAAAGTAGCC (((.(((....)))))) | -32.6 | 65.5 |
| GGCGTAGGAAACTGCGTC (.((.((....)).)).) | -19.5 | 44.1 |
| GGCGTCCGAAAGGAGGCC (((.(((....))).))) | -27 | 69.1 |
| GGCGTCGAAAGACATGCC ((((((....)))..))) | -23.1 | 53 |
| GGCGTCGAAAGACCAGCC ((((((....)))..))) | -18.6 | 50.9 |
| GGCGTCGAAAGACCTGCC ((((((....)))..))) | -18.5 | 46.6 |
| GGCGTCGAAAGACGTGCC ((((((....)))..))) | -12 | 51.1 |
| GGCGTCGAAAGACTGGCC ((((((....)))..))) | -34.6 | 53.7 |
| GGCGTCGGAAACAACGCC (((((.(....).))))) | -40.6 | 55.2 |
| GGCGTCGGAAACGACGTC (.(((((....))))).) | -23.4 | 66.2 |
| GGCGTGCCGAAAGGCGCC (((..(((....)))))) | -11.5 | 59.8 |
| GGCGTTCGAAAGAATGCC (((.(((....))).))) | -56.5 | 62.8 |
| GGCGTTGGAAACAGCGCC ((((.((....)).)))) | -52.1 | 60.9 |
| GGCGTTTCGAAAGAAGCC (((..(((....)))))) | -23.8 | 42.5 |
| GGCTAAGAAATTAGCC ((((((....)))))) | -27 | 53.8 |
| GGCTACCGAAAGGTGGCC (((.(((....))).))) | -35.5 | 68.8 |
| GGCTACGAAAGTAAAGCC ((((((....)))..))) | -32.5 | 50.5 |
| GGCTACGAAAGTAGGGCC ((((((....)))..))) | -15.7 | 47.1 |
| GGCTACGAAAGTATGCC ((((((....))).))) | -37.8 | 54.6 |
| GGCTAGGGAAACCCAGCC ((((.((....)).)))) | -39.4 | 52.1 |
| GGCTATCCGAAAGGAGCC (((..(((....)))))) | -27.3 | 47.1 |
| GGCTATCGAAAGATCGCC (((.(((....))).))) | -30.8 | 50.6 |
| GGCTATGCGAAAGCAGCC (((..(((....)))))) | -27.3 | 55.6 |
